Data reported in ChEMBL document CHEMBL1129996, “1-Aryl-3,5-dihydro-4H-2,3-benzodiazepin-4-ones: novel AMPA receptor antagonists” (J Med Chem, 1997).
Several values for one entry are separate records, joined by “and”; a condition that tells them apart may be missing. Equal entries are not always repeated.

How the values were obtained:
[1] = test system: Mus musculus; assay: Anticonvulsant activity against the maximal electroshock in Swiss mice after 45 minutes pretreatment at a dose range 10-150 uM/kg; format: functional
Summary of the method: (§1)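 Swiss mice dosed ip in 50% DMSO/50% saline 45 min before ear-clip electroshock (50 mA, 20 ms pulses, 35 Hz, 400 ms). Protection = abolition of tonic hindlimb extension. Usually 4-5 doses with 8-10 mice each; ED50 (95% confidence limits) by Litchfield-Wilcoxon.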

[2] = Therapeutic index it is the ratio between TD50 and ED50 (from the clonic phase of the audiogenic seizures); conditions: read-out: TI
Summary of the method: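 Therapeutic index computed as rotarod TD50 divided by ED50 for the clonic phase of audiogenic seizures in DBA/2 mice.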

[3] = Relative lipophilicity of compound; format: physicochemical; conditions: reversed-phase TLC, acetone/water 2:1
Summary of the method: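 Reversed-phase TLC type lipophilicity: plates dried 105 °C 1 h, mobile phase acetone:water 2:1, 1 µL of 3 mg/mL CHCl3 solution spotted; five runs with varied positions, mean Rf converted as Rm = log[(1/Rf) - 1].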

[4] = test system: Mus musculus; assay: Anticonvulsant activity against tonic phase of the audiogenic seizures in DBA / 2 mice 30 min after ip administration at a dose range 10-133 uM/kg; format: functional; conditions: 0.5 h
Summary of the method: (§2)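 Groups of 10 DBA/2 mice of either sex; drug ip (0.1 mL/10 g) as fresh solution in 50% DMSO/50% saline, 30 min before auditory stimulation (12-16 kHz, 109 dB, 60 s or until tonic extension) under perspex dome after 60 s habituation. Latency and incidence of wild running, clonic and tonic phases scored; ED50 (95% confidence limits) by Litchfield-Wilcoxon.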

[5] = test system: Mus musculus; assay: Pentylenetetrazole-induced seizures in Swiss mice after 45 min pretreatment at a dose range 10-150 uM/kg; format: functional
[6] = test system: Mus musculus; assay: Anticonvulsant activity against clonic phase of the audiogenic seizures in DBA / 2 mice 30 min after ip administration at a dose range 10-133 uM/kg; format: functional; conditions: 0.5 h; summary of the method: as §2
[7] = Motor toxicity in 50% of mice on locomotion assessed by Rotarod test following 30 min ip administration; format: organism-based; conditions: mouse, in vivo
Summary of the method: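 Male Swiss mice (20-26 g, 48-54 days), groups of 10, trained on rotarod (3 cm, 8 rpm); tested 30 min after ip dosing. Impairment = failure to stay on for 2 min; TD50 (95% confidence limits) by Litchfield-Wilcoxon.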

[8] = test system: Mus musculus; assay: Anticonvulsant activity against tonic phase of the audiogenic seizures in DBA / 2 mice 30 min after ip administration at a dose range 10-120 uM/kg; format: functional; conditions: 0.5 h; summary of the method: as §2
[9] = test system: Mus musculus; assay: Anticonvulsant activity against clonic phase of the audiogenic seizures in DBA / 2 mice 30 min after ip administration at a dose range 10-120 uM/kg; format: functional; conditions: 0.5 h; summary of the method: as §2
[10] = species on record: Mus musculus; assay: Audiogenic seizures after concomitant treatment with Flumazenil (24.72 uM) in DBA / 2 mice tonic phase; format: functional
[11] = test system: Mus musculus; assay: Anticonvulsant activity against the clonic seizures induced by icv injection of AMPA in DBA / 2 mice at a dose range of 10-200 uM/kg; format: functional; conditions: central
[12] = test system: Mus musculus; assay: Audiogenic seizures after pretreatment with Aniracetam in DBA / 2 mice clonic phase at a dose range of 33-300 uM/kg; format: functional
Summary of the method: (§3)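 DBA/2 mice pretreated with aniracetam 50 nmol icv 60 min before auditory testing, with ip 2,3-benzodiazepine; audiogenic clonic and tonic phases scored; ED50 by Litchfield-Wilcoxon.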

[13] = species on record: Mus musculus; assay: Audiogenic seizures after concomitant treatment with Flumazenil (8.24 uM) in DBA / 2 mice tonic phase; format: functional
[14] = test system: Mus musculus; assay: Anticonvulsant activity against the tonic seizures induced by icv injection of AMPA in DBA / 2 mice at a dose range of 10-200 uM/kg; format: functional; conditions: central
[15] = species on record: Mus musculus; assay: Audiogenic seizures after concomitant treatment with Flumazenil (8.24 uM) in DBA / 2 mice clonic phase; format: functional
[16] = test system: Mus musculus; assay: Audiogenic seizures after pretreatment with Aniracetam in DBA / 2 mice tonic phase at a dose range of 33-300 uM/kg; format: functional; summary of the method: as §3
[17] = test system: Mus musculus; assay: Pentylenetetrazole-induced seizures in Swiss mice after 45 min pretreatment at a dose range 10-100 uM/kg; format: functional
Summary of the method: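 Male Swiss mice (20-26 g), compound ip in 50% DMSO/50% saline 45 min before sc pentylenetetrazole at CD97 (85 mg/kg), then observed 30 min. Protection is absence of clonic spasms lasting at least 5 s. Typically 4-5 doses, 8-10 mice per dose. ED50 with 95% confidence limits by Litchfield and Wilcoxon.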

[18] = test system: Mus musculus; assay: Anticonvulsant activity against tonic phase of the audiogenic seizures in DBA / 2 mice 30 min after ip administration at a dose range 10-100 uM/kg; format: functional; conditions: 0.5 h; summary of the method: as §2
[19] = species on record: Mus musculus; assay: Audiogenic seizures after concomitant treatment with Flumazenil (24.72 uM) in DBA / 2 mice clonic phase; format: functional
[20] = test system: Mus musculus; assay: Anticonvulsant activity against the maximal electroshock in Swiss mice after 45 minutes pretreatment at a dose range 10-100 uM/kg; format: functional; summary of the method: as §1
[21] = test system: Mus musculus; assay: Anticonvulsant activity against clonic phase of the audiogenic seizures in DBA / 2 mice 30 min after ip administration at a dose range 10-100 uM/kg; format: functional; conditions: 0.5 h; summary of the method: as §2
[22] = test system: Mus musculus; assay: Anticonvulsant activity against the maximal electroshock in Swiss mice after 45 minutes pretreatment at a dose range 33-200 uM/kg; format: functional; summary of the method: as §1
[23] = test system: Mus musculus; assay: Anticonvulsant activity against clonic phase of the audiogenic seizures in DBA / 2 mice 30 min after ip administration at a dose range 33-200 uM/kg; format: functional; conditions: 0.5 h; summary of the method: as §2
[24] = test system: Mus musculus; assay: Anticonvulsant activity against tonic phase of the audiogenic seizures in DBA / 2 mice 30 min after ip administration at a dose range 33-200 uM/kg; format: functional; conditions: 0.5 h; summary of the method: as §2
[25] = test system: Mus musculus; assay: Pentylenetetrazole-induced seizures in Swiss mice after 45 min pretreatment at a dose range 33-200 uM/kg; format: functional

| Compound | Rm [3] | ED50 [1] | therapeutic index (TD50/ED50) [2] | ED50 [5] | TD50 at 0.5 h [7] | ED50 [8] | ED50 [9] | ED50 [18] | other results |
| --- | --- | --- | --- | --- | --- | --- | --- | --- | --- |
| COc1cc2c(cc1OC)C(c1ccc(Br)cc1)=NNC(=O)C2 | 0.052 | 123 µmol/kg | 2 | > 150 µmol/kg | 226 µmol/kg | – | – | – | ED50 [4]: 82.5 µmol/kg and 30.7 mg/kg; ED50 [6]: 110 µmol/kg and 41.2 mg/kg |
| COc1cc2c(cc1OC)C(c1cccc([N+](=O)[O-])c1)=NNC(=O)C2 | -0.14 | > 150 µmol/kg | – | > 150 µmol/kg | > 150 µmol/kg | > 120 µmol/kg and > 44 mg/kg | > 120 µmol/kg and > 44 mg/kg | – | – |
| COc1cc2c(cc1OC)C(c1ccccc1)=NNC(=O)C2 | -0.012 | – | 4.2 | – | 142 µmol/kg | – | – | 31.8 µmol/kg and 9.41 mg/kg | ED50 [10]: 41.3 µmol/kg; ED50 [11]: 66 µmol/kg; ED50 [12]: 215 µmol/kg; ED50 [13]: 35.8 µmol/kg; ED50 [14]: 42.6 µmol/kg; ED50 [15]: 38.2 µmol/kg; ED50 [16]: 157 µmol/kg; ED50 [17]: 68.2 µmol/kg; ED50 [19]: 50.9 µmol/kg; ED50 [20]: 35.8 µmol/kg |
| COc1cc2c(cc1OC)C(c1ccccc1)=NN(C)C(=O)C2 | 0 | 42.7 µmol/kg | 4.1 | 89.9 µmol/kg | 154 µmol/kg | – | – | 26.7 µmol/kg and 8.28 mg/kg | ED50 [11]: 76.1 µmol/kg; ED50 [12]: 259 µmol/kg; ED50 [21]: 37.8 µmol/kg and 11.7 mg/kg; ED50 [14]: 69.6 µmol/kg; ED50 [16]: 197 µmol/kg |
| COc1cc2c(cc1OC)C(c1ccc(Cl)cc1)=NNC(=O)C2 | 0.017 | – | 2.3 | – | 240 µmol/kg | – | – | – | ED50 [22]: 115 µmol/kg; ED50 [23]: 102 µmol/kg and 33.7 mg/kg; ED50 [24]: 75.3 µmol/kg and 24.8 mg/kg; ED50 [25]: 145 µmol/kg |

The next lines start with results.

| Rm [3] | Compound | ED50 [1] | therapeutic index (TD50/ED50) [2] | ED50 [5] | TD50 at 0.5 h [7] | ED50 [8] | ED50 [9] | ED50 [18] | other results |
| --- | --- | --- | --- | --- | --- | --- | --- | --- | --- |
| 0.11 | COc1cc2c(cc1OC)C(c1ccc([N+](=O)[O-])cc1)=NN(C)C(=O)C2 | > 150 µmol/kg | – | > 150 µmol/kg | > 150 µmol/kg | > 120 µmol/kg and > 44 mg/kg | > 120 µmol/kg and > 44 mg/kg | – | – |
| -0.031 | COc1cc2c(cc1OC)C(c1ccc(C#N)cc1)=NN(C)C(=O)C2 | – | – | – | > 150 µmol/kg | > 120 µmol/kg and > 44 mg/kg | > 120 µmol/kg and > 44 mg/kg | – | – |
| -0.065 | COc1cc2c(cc1OC)C(c1ccc(C#N)cc1)=NN(C(C)=O)C(=O)C2 | – | – | – | > 150 µmol/kg | > 120 µmol/kg and > 44 mg/kg | > 120 µmol/kg and > 44 mg/kg | – | – |
| 0.288 | COc1cc2c(cc1OC)C(c1ccc(Br)cc1)=NN(C)C(=O)C2 | – | – | – | – | – | – | 38 µmol/kg and 14.8 mg/kg | ED50 [21]: 63 µmol/kg and 24.5 mg/kg |
| -0.218 | COc1cc2c(cc1OC)C(c1ccc(C#N)cc1)=NNC(=O)C2 | > 150 µmol/kg | – | > 150 µmol/kg | > 150 µmol/kg | > 120 µmol/kg and > 44 mg/kg | > 120 µmol/kg and > 44 mg/kg | – | – |
